The record followed here is ChEMBL document CHEMBL4382192, “Discovery of a potent dual ALK and EGFR T790M inhibitor” (Eur J Med Chem, 2017).

Data set [1] has as its target Serine/threonine-protein kinase PLK2 (Homo sapiens) (UniProt Q9NYY3). Description: Binding affinity to wild-type human partial length PLK2 (H58 to F354 residues) expressed in mammalian expression system assessed as residual binding level at 1 uM by Kinomescan method relative to control.
Data set [2] has as its target Interleukin-1 receptor-associated kinase 1 (Homo sapiens) (UniProt P51617). The data set can be described thus: Binding affinity to wild-type human partial length IRAK1 (R194 to S712 residues) expressed in mammalian expression system assessed as residual binding level at 1 uM by Kinomescan method relative to control.
Data set [3] addresses cGMP-dependent protein kinase 2 (Homo sapiens) (UniProt Q13237). Description: Binding affinity to wild-type human partial length PRKG2 (S422 to F762 residues) expressed in mammalian expression system assessed as residual binding level at 1 uM by Kinomescan method relative to control.
For data set [4], the target named is Serine/threonine-protein kinase pim-1 (Homo sapiens) (UniProt P11309). Description: Binding affinity to wild-type human partial length PIM1 (A15 to K313 residues) expressed in bacterial expression system assessed as residual binding level at 1 uM by Kinomescan method relative to control.
The target of data set [5] is NUAK family SNF1-like kinase 1 (Homo sapiens) (UniProt O60285). The data set can be described thus: Binding affinity to wild-type human partial length ARK5 (E25 to I332 residues) expressed in bacterial expression system assessed as residual binding level at 1 uM by Kinomescan method relative to control.
Data set [6] concerns the target Glycogen synthase kinase-3 beta (Homo sapiens) (UniProt P49841). Description: Binding affinity to wild-type human full length GSK3B (M1 to T433 residues) expressed in mammalian expression system assessed as residual binding level at 1 uM by Kinomescan method relative to control. Put shortly:
(§1)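 Single-point kinome-wide KINOMEscan binding panel, test compound at 1 μM, run by the provider's standard protocol.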

A short description of data set [7]: Metabolic stability in mouse liver microsomes assessed as parent compound remaining at 1 uM after 30 mins in presence of NADPH by LC/MS/MS analysis. As to conditions: read-out: Stability. The data set is classed as ADME, Microsome. Put shortly: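 Compound at 1 μM final with 0.5 mg/mL microsomal protein in 100 mM phosphate buffer pH 7.4 at 37 °C, started by adding an NADPH-regenerating system. Reactions were quenched with cold acetonitrile at 0 and 30 min and spun down. Supernatant was analysed by LC-MS/MS. The 0-min sample, quenched before NADPH addition, was set as 100%, and percent parent remaining came from peak areas.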

In data set [8] the target is BMP-2-inducible protein kinase (Homo sapiens) (UniProt Q9NSY1). Description: Binding affinity to wild-type human partial length BIKE (S34 to N329 residues) expressed in bacterial expression system assessed as residual binding level at 1 uM by Kinomescan method relative to control.
Data set [9] addresses Tyrosine-protein kinase Lck (Homo sapiens) (UniProt P06239). Description: Binding affinity to wild-type human partial length LCK (R207 to P509 residues) expressed in bacterial expression system assessed as residual binding level at 1 uM by Kinomescan method relative to control.
Data set [10] concerns the target Casein kinase I isoform epsilon (Homo sapiens) (UniProt P49674). Description: Binding affinity to wild-type human full length CSNK1E (M1 to K416 residues) expressed in bacterial expression system assessed as residual binding level at 1 uM by Kinomescan method relative to control.
Data set [11] concerns the target Dual specificity protein kinase CLK2 (Homo sapiens) (UniProt P49760). Description: Binding affinity to wild-type human partial length CLK2 (D144 to R498 residues) expressed in bacterial expression system assessed as residual binding level at 1 uM by Kinomescan method relative to control.
Data set [12] deals with Testis-specific serine/threonine-protein kinase 3 (Homo sapiens) (UniProt Q96PN8). The data set can be described thus: Binding affinity to wild-type human full length TSSK3 (M1 to T268 residues) expressed in mammalian expression system assessed as residual binding level at 1 uM by Kinomescan method relative to control.
The target in data set [13] is Mitogen-activated protein kinase kinase kinase 5 (Homo sapiens) (UniProt Q99683). Description: Binding affinity to wild-type human partial length ASK1 (E648 to S964 residues) expressed in bacterial expression system assessed as residual binding level at 1 uM by Kinomescan method relative to control.
In data set [14] the test system is Proto-oncogene tyrosine-protein kinase receptor Ret (Homo sapiens), P07949 [M918T]. The data set can be described thus: Binding affinity to human partial length RET M918T mutant (E713 to D1014 residues) expressed in bacterial expression system assessed as residual binding level at 1 uM by Kinomescan method relative to control. Put shortly:
(§2)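 Kinome-wide selectivity panel run by the KINOMEscan method, with the test compound at a single concentration of 1 μM. Wild-type and mutant kinases were profiled in the same screen.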

Data set [15] deals with Mitogen-activated protein kinase 1 (Homo sapiens) (UniProt P28482). Description: Binding affinity to wild-type human full length ERK2 (M1 to S360 residues) expressed in bacterial expression system assessed as residual binding level at 1 uM by Kinomescan method relative to control. Put shortly: as §1
Data set [16] addresses Calcium/calmodulin-dependent protein kinase type 1G (Homo sapiens) (UniProt Q96NX5). The data set can be described thus: Binding affinity to wild-type human partial length CAMK1G (M1 to A342 residues) expressed in bacterial expression system assessed as residual binding level at 1 uM by Kinomescan method relative to control.
The target in data set [17] is Ephrin type-B receptor 4 (Homo sapiens) (UniProt P54760). Description: Binding affinity to wild-type human partial length EPHB4 (H585 to G892 residues) expressed in bacterial expression system assessed as residual binding level at 1 uM by Kinomescan method relative to control.
The subject of data set [18] is Tyrosine-protein kinase ABL1 (Homo sapiens), P00519 [F317I]. The data set can be described thus: Binding affinity to human non-phosphorylated ABL1 F317I mutant (S229 to K512 residues) expressed in mammalian expression system assessed as residual binding level at 1 uM by Kinomescan method relative to control. Put shortly: as §2
For data set [19], the target named is Ephrin type-B receptor 6 (Homo sapiens) (UniProt O15197). Description: Binding affinity to wild-type human partial length EPHB6 (Q634 to P948 residues) expressed in mammalian expression system assessed as residual binding level at 1 uM by Kinomescan method relative to control.
The target in data set [20] is Mitogen-activated protein kinase kinase kinase 2 (Homo sapiens) (UniProt Q9Y2U5). Description: Binding affinity to wild-type human partial length MAP3K2 (S315 to H619 residues) expressed in mammalian expression system assessed as residual binding level at 1 uM by Kinomescan method relative to control.
Data set [21] deals with Bone morphogenetic protein receptor type-1A (Homo sapiens) (UniProt P36894). Description: Binding affinity to wild-type human partial length BMPR1A (Q214 to I532 residues) expressed in bacterial expression system assessed as residual binding level at 1 uM by Kinomescan method relative to control.
Data set [22] has as its target Mitogen-activated protein kinase kinase kinase 4 (Homo sapiens) (UniProt Q9Y6R4). Description: Binding affinity to wild-type human partial length MAP3K4 (G1319 to E1608 residues) expressed in bacterial expression system assessed as residual binding level at 1 uM by Kinomescan method relative to control.
Data set [23] has as its system Receptor-type tyrosine-protein kinase FLT3 (Homo sapiens), P36888 [D835V]. The data set can be described thus: Binding affinity to human partial length FLT3 D835V mutant (V592 to Y969 residues) expressed in bacterial expression system assessed as residual binding level at 1 uM by Kinomescan method relative to control. A digest of the protocol:
as §2

Consider `C=CC(=O)Nc1cc(Nc2ncc(Cl)c(Nc3ccccc3S(=O)(=O)C(C)C)n2)c(OC)cc1N(C)CCN(C)C`, for which the Activity amounted to 87% in [1]; 21% in [2]; 79% in [3]; 83% in data set [4]; 8.1% in data set [5]; 93% in data set [6]. Moreover, the Activity in data set [8] came out at 92%; in [9], 14%; in [10], 100%; in data set [11], 1.7%; in data set [12] it was 46%; in [13], 100%. The Activity in [14] was 9.7%; in data set [15] it was 68%; in data set [16] it was 45%; in data set [17], 76%; in data set [18], 0.05%; in data set [19] it was 15%. The Activity turned out to be 32% in data set [20], 65% in data set [21], 67% in [22] and 2.4% in [23]. For the same compound, the remaining at 0.5 h, 1 µM in data set [7] turned out to be 12%.
